From ChEMBL document CHEMBL4513216, “Probing the Open Global Health Chemical Diversity Library for Multistage-Active Starting Points for Next-Generation Antimalarials” (ACS Infect Dis, 2020)

assay: Toxicity liver stage against HepG2, at 10uM; assay type: cell-based; design: test concentration 10 uM, cell line HepG2-A16-CD81EGFP; details: human, HepG2-A16-CD81EGFP cells; read-out: INHIBITION
How it was run: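 Uninfected HepG2-A16-CD81EGFP cells, 3 × 10^3 per well, 1536-well, plated on prespotted compound at 10 μM final, parasite-free screening media added to match infected plates; puromycin 10 μM positive, DMSO 0.5% negative; run in parallel with 48 h PbLuc assay at 37 °C, 5% CO2; viability by CellTiter-Glo luminescence, normalized to controls.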

SMILES	cytotoxicity at 10 µM [%]
CCCN1C[C@H](NC(=O)c2cc(C)no2)[C@@H](c2ccc(OC)cc2)C1	-27.3
CC(NC(=O)CCc1cccc(OC2CCCC2)c1)c1nncn1C (configuration not stated)	7.2
CN(C)C(=O)C1CCCN1c1ncnc2ccsc12 (configuration not stated)	4.04
CC(Cn1cncn1)Nc1ccc(-c2nccn2C)nn1 (configuration not stated)	-3.73
CC(C)Cc1nnc2sc(-c3cc(C(C)C)n[nH]3)nn12	8.08
CC(CNC(=O)c1ccncc1F)Oc1ccc(F)cc1 (configuration not stated)	0.0383
Cc1nc(CN2CCOC(c3ccc(Cl)cc3)C2)oc1C (configuration not stated)	-10.1
CN(C(=O)Nc1cccnc1)C1CCN(c2ccc(Cl)cc2)CC1	-2.46
Cc1cc(C)n(C2CCCN(C(=O)c3cn4cccnc4n3)C2)n1 (configuration not stated)	-4.62
Cc1cccc(C(=O)N2CCCC(c3noc(C)n3)C2)n1 (configuration not stated)	-19.9
O=C1COc2c(cccc2C(=O)N2CCCCC2Cn2cccn2)N1 (configuration not stated)	4.07
COc1ccc(CN2CCC3(CC(C(=O)NCC(C)C)=NO3)C2)cc1 (configuration not stated)	11
CCc1nc(CCn2cc(-c3nccn3C)nn2)no1	-55.3
CCC(CC)C(O)CNC(=O)Nc1cccc(-c2nccn2C)c1 (configuration not stated)	-1.39
CNC(=O)C1CCN(S(C)(=O)=O)CC1	-4.81
O=C(c1ccc(-c2ccccc2)[nH]c1=O)N1CCCn2ncnc21	1.46
N#Cc1cc(F)c(NCc2ccc(F)cc2)c(F)c1	-57
Cc1cccc(OCCC(=O)N2CCN(CC(=O)NC3CC3)CC2)c1C	2.22
CCCn1ncc(CN2C[C@@H]3CCCN3C[C@H]2CCSC)c1C	-11.2
CS(=O)(=O)CCN(CCCO)C1CCc2ccccc21 (configuration not stated)	7.37
COc1ccc(-c2nnc(SC(C)C(N)=O)[nH]2)c(OC)c1 (configuration not stated)	-15
Cc1cc(Nc2ccc(F)cn2)cc(C2CCCN2)n1 (configuration not stated)	0.0453
CCN(CCNS(=O)(=O)C1CCOCC1)C(=O)OC(C)(C)C	-1.8

SMILES	cytotoxicity at 10 µM [%]
COc1ccc2c(=O)n(CC3CC3)ccc2c1OC	12.8
CC1=Nc2c(c(O)nn2C(C)C)C(c2cccnc2)S1 (configuration not stated)	2.93
C=C(C)COc1cccc(C(=O)N(CC)Cc2nccn2C)c1	-4.69
Cc1nc(CCN2CCCCC2)n(-c2ccc(F)cc2)n1	-2.23
CNc1nc(C)c(C(=O)N2CCCCC2CN2CCCCCC2)s1 (configuration not stated)	-2.5
Cc1nc(CN2CCN(C)C(=O)C23CCN(CC2CCCC2)CC3)cs1	11
CN(C)CCn1nc(C2CCN(S(=O)(=O)N(C)C)C2)c2cccnc21 (configuration not stated)	-2.15
O=C(NCc1ccon1)Nc1cc(F)ccc1N1CCCCC1	12.7
CN(C)C(=O)CN1CCCC1c1nccnc1Nc1ccccn1 (configuration not stated)	-15
Cc1cccc(CN2CCn3c(C(=O)N(C)C)cnc3C2)c1	-69.5
O=C(c1ccc(-c2cccc3c2CCNC3)o1)N1CCOCC1	3.34
O=C(c1cccs1)N1CC[C@@H](N2CCOCC2)[C@@H]1Cc1ccccc1	-81.6
CS(=O)(=O)NCCC(=O)N1Cc2cnc(-c3ccccc3)nc2C1	-4.65
COc1cc(CN2CCC(O)(c3ccc(C)cn3)CC2)cc(Cl)c1OC	-132
CN(Cc1ncc[nH]1)C(=O)C(C)(C)NC(=O)c1cccs1	11.6
CC(C)(C)NC(=O)CNC(=O)CCc1ccccc1Br	3.09
CC(=O)NCc1cc2n(n1)CCN(Cc1cc(-c3ccccc3)no1)C2	7.12
CCOCc1nc(CSc2ccncc2)n(C)n1	2.87
CCOc1ccc(CN2CCC3(CC2)CNC(=O)C3)cn1	0.987
NC(=O)C1CN(Cc2c[nH]cn2)CCN(C2CCOCC2)C1 (configuration not stated)	3.83
CC(c1ccccc1)N(C)C(=O)Cn1cc(NC(=O)C(C)(C)C)cn1 (configuration not stated)	4
C[S+]([O-])c1nncn1CC(=O)c1ccc2c(c1)CCC2 (configuration not stated)	-1.88
Cc1nc(C)n(CC2CCCN(CCOc3cccc(F)c3)C2)n1 (configuration not stated)	-3.18

SMILES	cytotoxicity at 10 µM [%]
Cc1ccc(NC(=O)[C@H]2C[C@H](C(=O)O)CN(CC(C)C)C2)cn1	9.9
CCS(=O)(=O)Nc1ccc2oc(C)c(C(C)=O)c2c1	7.13
CCc1nc(C(=O)N2CC(C)CN(C)c3ccccc32)c[nH]1 (configuration not stated)	-3.47
Cc1cc(C)nc(N2CCC(C(=O)Nc3ncc[nH]3)CC2)n1	4.47
CC(C)OC(=O)N1CCC(Cc2cccc(C(N)=O)c2)C1 (configuration not stated)	7.56
COCc1cc(CNC(=O)c2c(C)cc(C)[nH]c2=O)n[nH]1	-4.69
Cc1cnc(N2CCCn3c(nnc3Cn3cccn3)C2)nc1	6.19
CCO[C@@H]1CO[C@@]2(CCN(Cc3ccc4c(c3)OCO4)C2)C1	5.53
CCN(c1ccsc1C(=O)N1CCSCC1)S(=O)(=O)c1ccccc1	8.24
N#Cc1ncn(CCC(=O)Nc2cccc(Cl)c2)n1	-152
Cc1cccnc1CN(C)C(C(=O)O)c1ccc(C(C)(C)C#N)cc1 (configuration not stated)	0.566
COc1c(F)cccc1C(=O)N(C)Cc1nc(-c2ccccn2)no1	-1.51
Cc1cccc(CN2C[C@@H]3CN(C(=O)NC(C)C)C[C@@H]3C2=O)n1	2.91
Cc1noc(C)c1S(=O)(=O)N1CCC(Oc2ccccn2)CC1	0.67
c1cc(CCn2ccc(NC3CCSCC3)n2)ccn1	5.55
O=C(c1ccc2ccc(N3CCN(CC4CC4)CC3)n2c1)N1CCCO1	9.81
COCc1noc(CN2CC(=O)N(C)c3ccccc3C2=O)n1	-6.3
CCN(Cc1nc(COC)no1)Cc1cccnc1NC(=O)C(C)(C)C	-47.9
Cc1ccc(CN2CC(C(=O)NC(C)C)C3(CCOCC3)C2)s1 (configuration not stated)	1.12
c1ccc(-n2nnnc2CNCC2CCCN2c2cccnn2)cc1 (configuration not stated)	-4.14
COCC(=O)N(CCC(=O)OC)CC1CCCO1 (configuration not stated)	1.74
CN(C)c1cccc(C(=O)N2CCc3ccc(=O)[nH]c3CC2)c1	9.23
Cn1nc2c(cc1=O)CN(Cc1nc(-c3ccoc3)no1)CC2	7.72

SMILES	cytotoxicity at 10 µM [%]
O=C(NCCNc1cnccn1)N1CCc2ccccc2C1	-2.73
Cn1cc(C(=O)N2CCN(Cc3cscn3)CC2)ccc1=O	-4.79
CCNc1ncc(C(=O)NC(CCN(C)C)c2ccccc2)cn1 (configuration not stated)	4.8
CC(SCCS(C)(=O)=O)c1nc(Cc2ccc(F)cc2)no1 (configuration not stated)	4.6
c1cc(COC[C@@]23CCC[C@@H]2CN(C2CCOCC2)C3)ccn1	8.44
CN(C)c1ccc(-c2cccc(-c3ccn(CCCO)n3)c2)nn1	-3.06
CC(C)N1CCO[C@H]2CN(S(=O)(=O)c3ccc(C#N)cc3)C[C@H]21	7.55
Cc1nn(-c2ccccc2)cc1C(=O)N1CCCN2CCCC2C1 (configuration not stated)	-2.21
COCCC1(CNC(=O)NCC2CCC2)CCC1	-10.1
Cc1csc(N2CCN(C(=O)c3cc(Cl)c[nH]3)CC2)n1	-2.82
O=C1CC(CNc2cncc(Br)c2)c2ccccc2N1 (configuration not stated)	-5.19
CCOC(=O)C(C)Nc1ccc(CCN2CCOCC2)cc1 (configuration not stated)	-2.2
Cc1csc(C(Cc2cccs2)NCc2cc3c(cc2C)OCO3)n1 (configuration not stated)	-8.9
O=C(CCC1CCCO1)NCCc1ccccn1 (configuration not stated)	-43.2
Cc1c[nH]c(CN(C)C(=O)CCn2cnc3ccccc32)n1	9.67
CCCc1noc(C2CCN(C(=O)C3CCCO3)CC2)n1 (configuration not stated)	0.12
CCn1nc(C)c2nnn(CC(=O)Nc3c(C)cccc3C)c(=O)c21	5.22
COCCN(Cc1ccc(F)cc1C#N)CC(F)(F)F	-3.02
Cc1nc(NCc2ccc(C)o2)cc(C(=O)N2CCOCC2)n1	-2.03
Cc1ccc(F)cc1S(=O)(=O)N1C[C@@H](C)[C@@](C)(O)C1	-0.784
O=C(c1cccs1)N1CCC[C@]2(C[C@@H](OCc3ccncc3)CO2)C1	7.92
Cc1csc2c(=O)n3c(nc12)CCN(C(=O)c1ccccn1)CC3	-10.2
O=C(Cc1cccc(F)c1)N1CCc2ncnc(NC3CCC3)c2CC1	-105

SMILES	cytotoxicity at 10 µM [%]
Cn1cc(CNC2CCOCC2)c(-c2cc3ccccc3o2)n1	-45.1
Cn1ccnc1COc1ccc(CN2CCN(CCO)CC2)cc1	-10.2
COc1ccccc1C1CCCN1CC(=O)N1CCC(C(N)=O)CC1 (configuration not stated)	-24.8
O=C(c1c2c(N3CCOCC3)ncnc2n2ccccc12)N1CCCC1	-1.52
O=C(CCCc1ccccc1)N1CCCC(n2cncn2)C1 (configuration not stated)	-18.3
CN(C)C(=O)CNC(=O)c1ccc(Cl)cc1F	-7.04
CCCc1noc(CNC2CCCN(Cc3noc(C4CC4)n3)C2)n1 (configuration not stated)	-13.5
Cc1noc(C)c1CN1CCC2(CC1)C(c1cnn(C)c1)CC(=O)N2C (configuration not stated)	-106
COCC(=O)NCCc1ccc(Cl)s1	13.4
Cc1n[nH]c(=O)c(C(=O)N2CCN(CCc3cccs3)CC2)c1C	-6.22
Cc1csc(CN(C)S(=O)(=O)c2ccc(C)c(N(C)C)c2)n1	13.7
O=C(Cc1ccc(F)cc1)NCCNCc1cccc(O)c1	-10.4
NC(=O)C1CCN(c2nccc(-c3c[nH]nc3C3CCCCC3)n2)CC1	-10.6
COCCC1COC2(CCN(C(=O)CC3CCCC3)CC2)C1 (configuration not stated)	-2.46
CC(C)c1nn2c(-c3cnn(C)c3)nnc2s1	-8.75
CN(C)[C@@H]1CO[C@H](CNC(=O)C2CCCC2)[C@H]1O	-0.321
CCc1cnc2c(c1NCc1ccc(OC)cc1)c(=O)n(C)c(=O)n2C	5.79
O=C1C[C@H]2[C@@H](CCN2Cc2ccccn2)N1Cc1cccnc1	4.88
CCCN1CCN(Cc2cccc(OCC(N)=O)c2)[C@H]2CS(=O)(=O)C[C@H]21	2.77
O=C(O)c1cncc(Cc2ccccc2F)c1	0.812
